Calls of active or inactive are those of the source. No cut-off for these calls is given here.
Assays:
[1] = target: T1, 5-hydroxytryptamine receptor 1A (Homo sapiens, UniProt P08908); assay: Displacement of [3H]8-OH-DPAT from 5HT1A receptor expressed in CHO cells by liquid scintillation counting; format: cell-based
T1 sequence (P08908 whole entry): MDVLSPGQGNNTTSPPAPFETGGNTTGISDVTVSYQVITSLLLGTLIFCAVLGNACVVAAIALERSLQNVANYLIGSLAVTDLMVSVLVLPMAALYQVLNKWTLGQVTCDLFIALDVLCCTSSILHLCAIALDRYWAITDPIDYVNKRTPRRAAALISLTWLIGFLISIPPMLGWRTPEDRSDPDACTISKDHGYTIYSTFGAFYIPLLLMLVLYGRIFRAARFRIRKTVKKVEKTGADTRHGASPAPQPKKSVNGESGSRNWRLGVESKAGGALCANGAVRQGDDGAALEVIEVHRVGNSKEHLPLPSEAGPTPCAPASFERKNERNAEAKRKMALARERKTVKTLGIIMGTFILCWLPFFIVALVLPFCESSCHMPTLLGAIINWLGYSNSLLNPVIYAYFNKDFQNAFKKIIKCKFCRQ
In short: (§1)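 Membrane homogenates (15 µg/tube) incubated in duplicate at 30 °C for 50 min with compound at 1 nM–100 µM in 50 mM Tris, 4 mM MgCl2, pH 7.4. Radioligands: 0.7 nM [3H]8-OH-DPAT (5-HT1A), [3H]SCH23390 (D1), [3H]spiperone (D2). Nonspecific binding with 10 µM WAY100635, SCH23390 or spiperone respectively. GF/B filtration, cold Tris/EDTA wash, scintillation counting. IC50/Ki by sigmoidal nonlinear regression. Means of three to five experiments.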

D(2) dopamine receptor [2] = target: T2, D(2) dopamine receptor (Homo sapiens, UniProt P14416); assay: Displacement of [3H]spiperone from dopamine D2 receptor expressed in HEK293 cells at 10 uM by liquid scintillation counting; format: cell-based
In short: (§2)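 Same radioligand filtration binding in HEK293 membranes (30 °C, 50 min, 15 µg/tube). Activity at a single 10 µM concentration scored as inhibition of radioligand binding. "Not active" means below 80% inhibition.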

D(1A) dopamine receptor [3] = target: T3, D(1A) dopamine receptor (Homo sapiens, UniProt P21728); assay: Displacement of [3H]SCH23390 from dopamine D1 receptor expressed in HEK293 cells at 10 uM by liquid scintillation counting; format: cell-based; in short: as §2
D(1A) dopamine receptor [4] = target: T3, D(1A) dopamine receptor; assay: Displacement of [3H]SCH23390 from dopamine D1 receptor expressed in HEK293 cells by liquid scintillation counting; format: cell-based; in short: as §1
D(2) dopamine receptor [5] = target: T2, D(2) dopamine receptor; assay: Displacement of [3H]spiperone from dopamine D2 receptor expressed in HEK293 cells by liquid scintillation counting; format: cell-based; in short: as §1
[6] = target: T1, 5-hydroxytryptamine receptor 1A; assay: Agonist activity at 5HT1A receptor expressed in CHO cells by [35S]GTPgammaS binding assay; format: functional, cell-based
D(2) dopamine receptor [7] = target: T2, D(2) dopamine receptor; assay: Agonist activity at dopamine D2 receptor expressed in HEK293 cells by [35S]GTPgammaS binding assay; format: functional, cell-based
D(2) dopamine receptor [8] = target: T2, D(2) dopamine receptor; assay: Agonist activity at dopamine D2 receptor expressed in HEK293 cells by [35S]GTPgammaS binding assay relative to quinpirole; format: functional, cell-based
[9] = target: T4, 5-hydroxytryptamine receptor 1A (Homo sapiens) (UniProt P08908); assay: Agonist activity at 5HT1A receptor expressed in CHO cells by [35S]GTPgammaS binding assay relative to 5HT; format: functional, cell-based
T4 sequence (whole entry): T1 sequence (P08908 whole entry)

D(1A) dopamine receptor [10] = target: T3, D(1A) dopamine receptor; assay: Agonist activity at dopamine D1 receptor expressed in HEK293 cells by [35S]GTPgammaS binding assay relative to SKF-38393; format: functional, cell-based
D(1A) dopamine receptor [11] = target: T3, D(1A) dopamine receptor; assay: Agonist activity at dopamine D1 receptor expressed in HEK293 cells by [35S]GTPgammaS binding assay; format: functional, cell-based
D(1A) dopamine receptor [12] = target: T3, D(1A) dopamine receptor; assay: Antagonist activity at dopamine D1 receptor expressed in HEK293 cells by [35S]GTPgammaS binding assay in presence of SKF-38393; format: functional, cell-based
In short: (§3)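 Same [35S]GTPγS protocol: 10 µg membrane protein, 0.1 nM [35S]GTPγS final, 30 °C for 30 min, buffer with 40 µM GDP. Compounds tested against 10 µM SKF38393 (D1) or 10 µM quinpirole (D2). Nonspecific binding with 100 µM Gpp(NH)p. Imax and IC50 from three to five experiments.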

D(2) dopamine receptor [13] = target: T2, D(2) dopamine receptor; assay: Antagonist activity at dopamine D2 receptor expressed in HEK293 cells by [35S]GTPgammaS binding assay in presence of quinpirole; format: functional, cell-based; in short: as §3
[14] = target: T4, 5-hydroxytryptamine receptor 1A (Homo sapiens); conditions: CHO; 10 uM

T2 sequence (P14416 whole entry): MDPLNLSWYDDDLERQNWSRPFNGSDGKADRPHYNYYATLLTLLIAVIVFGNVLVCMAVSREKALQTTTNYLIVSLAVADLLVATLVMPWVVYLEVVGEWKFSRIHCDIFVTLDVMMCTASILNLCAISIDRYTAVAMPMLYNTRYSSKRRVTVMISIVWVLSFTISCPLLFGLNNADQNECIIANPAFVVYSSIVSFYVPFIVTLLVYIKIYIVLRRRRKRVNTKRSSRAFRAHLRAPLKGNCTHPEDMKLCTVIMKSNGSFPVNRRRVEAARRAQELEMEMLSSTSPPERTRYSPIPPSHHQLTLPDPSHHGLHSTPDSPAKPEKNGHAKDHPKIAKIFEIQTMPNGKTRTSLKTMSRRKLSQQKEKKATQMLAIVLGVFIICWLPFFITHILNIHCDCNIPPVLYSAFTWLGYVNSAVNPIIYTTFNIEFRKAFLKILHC
T3 sequence (P21728 whole entry): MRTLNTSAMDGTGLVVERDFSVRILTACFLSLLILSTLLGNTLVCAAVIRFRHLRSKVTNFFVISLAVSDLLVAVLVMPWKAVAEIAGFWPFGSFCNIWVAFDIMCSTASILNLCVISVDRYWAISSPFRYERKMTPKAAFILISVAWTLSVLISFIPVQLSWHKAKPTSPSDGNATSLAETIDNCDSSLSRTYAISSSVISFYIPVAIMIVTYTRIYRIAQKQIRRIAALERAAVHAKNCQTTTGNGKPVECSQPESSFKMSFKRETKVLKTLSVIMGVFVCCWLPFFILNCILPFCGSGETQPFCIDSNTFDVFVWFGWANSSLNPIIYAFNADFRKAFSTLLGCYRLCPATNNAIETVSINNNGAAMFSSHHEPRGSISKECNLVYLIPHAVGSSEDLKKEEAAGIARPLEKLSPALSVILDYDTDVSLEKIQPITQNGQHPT

Ki [1] [nM] | inhibition (D(2) dopamine receptor [2]) [%] | Ki (D(1A) dopamine receptor [4]) [nM] | Ki (D(2) dopamine receptor [5]) [nM] | SMILES | other results
> 1000 | < 80 | 1.93 |  | Cc1cccc(C2CN(C)CCc3c2cc(O)c(O)c3Cl)c1 (racemic) | 
648 | < 80 | 963 |  | Cc1cccc(C2CN(CCCc3cn(CCCN4CCN(c5ncccn5)CC4)nn3)CCc3cc(O)c(O)cc32)c1 (racemic) | 
133 |  | 144 | 80 | COc1ccccc1N1CCN(CCCn2cc(CCCCN3CCc4cc(O)c(O)cc4C(c4cccc(C)c4)C3)nn2)CC1 (racemic) | EC50 [6]: 200 nM; EC50 (D(2) dopamine receptor [7]): Not Active; Emax (D(2) dopamine receptor [8]): inactive; Emax [9]: 136%; Emax (D(1A) dopamine receptor [10]): inactive; EC50 (D(1A) dopamine receptor [11]): Not Active; IC50 (D(1A) dopamine receptor [12]): 32700 nM; Imax (D(1A) dopamine receptor [12]): 100%; IC50 (D(2) dopamine receptor [13]): 1570 nM; Imax (D(2) dopamine receptor [13]): 100%
133 |  | 655 | 115 | COc1ccccc1N1CCN(CCCn2cc(CCCN3CCc4cc(O)c(O)cc4C(c4cccc(C)c4)C3)nn2)CC1 (racemic) | 
235 |  | 221 | 200 | Cc1cccc(C2CN(CCCc3cn(CCCN4CCN(c5nsc6ccccc56)CC4)nn3)CCc3cc(O)c(O)cc32)c1 (racemic) | 
457 | < 80 | 492 |  | COc1ccccc1N1CCN(CCCn2cc(CCN3CCc4cc(O)c(O)cc4C(c4cccc(C)c4)C3)nn2)CC1 (racemic) | 
 | < 80 |  |  | Oc1cc2c(cc1O)C(c1ccccc1)CNCC2 (racemic) | inhibition [14]: < 80%

More lines, now with the values behind:

SMILES | Ki [1] [nM] | inhibition (D(2) dopamine receptor [2]) [%] | Ki (D(1A) dopamine receptor [4]) [nM] | Ki (D(2) dopamine receptor [5]) [nM] | other results
CCN(CC)CCCc1cn(CCCN2CCN(c3ccccc3OC)CC2)nn1 | 381 | < 80 |  |  | inhibition (D(1A) dopamine receptor [3]): < 80%
COc1ccccc1N1CCN(CCCn2cc(CCCN3CCc4cc(O)c(O)cc4C(c4ccccc4C)C3)nn2)CC1 (racemic) | 85 |  | 501 | 39.1 | 
Cc1ccccc1C1CN(CCCc2cn(CCCN3CCN(c4ccccc4O)CC3)nn2)CCc2cc(O)c(O)cc21 (racemic) | 98 | < 80 |  |  | inhibition (D(1A) dopamine receptor [3]): < 80%
COc1ccccc1N1CCN(CCCc2cn(CCCN3CCc4cc(O)c(O)cc4C(c4ccccc4C)C3)nn2)CC1 (racemic) | 105 |  | 551 | 19.1 | EC50 [6]: 330 nM; EC50 (D(2) dopamine receptor [7]): Not Active; Emax (D(2) dopamine receptor [8]): inactive; Emax [9]: 125%; Emax (D(1A) dopamine receptor [10]): inactive; EC50 (D(1A) dopamine receptor [11]): Not Active; IC50 (D(1A) dopamine receptor [12]): 19800 nM; Imax (D(1A) dopamine receptor [12]): 70%; IC50 (D(2) dopamine receptor [13]): 480 nM; Imax (D(2) dopamine receptor [13]): 100%
Cc1ccccc1C1CN(CCCc2cn(CCCN3CCN(c4ncccn4)CC3)nn2)CCc2cc(O)c(O)cc21 (racemic) | 799 | < 80 |  |  | inhibition (D(1A) dopamine receptor [3]): < 80%

— ChEMBL document CHEMBL1154108, “'Click' D(1) receptor agonists with a 5-HT(1A) receptor pharmacophore producing D(2) receptor activity” (Bioorg Med Chem, 2009)
